# Source: ChEMBL document CHEMBL1148217, “Potential antipsoriatic avarol derivatives as antioxidants and inhibitors of PGE(2) generation and proliferation in the HaCaT cell line” (J Nat Prod, 2004)
# Key:
# Neutrophil [1] = assay: Inhibition of TPA-induced ROS production in human neutrophils by chemiluminescence; format: functional, cell-based
# Neutrophil [2] = assay: Inhibition of TPA-induced ROS production in human neutrophils at 5 uM by chemiluminescence; format: functional
# HaCaT [3] = assay: Inhibition of PGE2 production in human HaCaT cells at 5 uM after 24 hrs by RIA; format: functional
# [4] = Antiproliferative activity against human HaCaT cells assessed as [3H]thymidine incorporation at 5 uM after 24 hrs; format: cell-based
# [5] = system: Radical scavenging activity; assay: Antioxidant activity assessed as DPPH free radical scavenging activity after 30 mins by assay in solution
# HaCaT [6] = assay: Inhibition of PGE2 production in human HaCaT cells after 24 hrs by RIA; format: functional, cell-based
# HaCaT [7] = assay: Cytotoxicity against human HaCaT cells assessed as plasma membrane integrity damage at 5 uM; format: cell-based
# Procedure, shortened: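 Membrane damage in treated HaCaT keratinocytes was measured as LDH leakage into the culture medium, read as A550nm (mU), with compounds at 5 µM. Results are mean ± SEM; ANOVA followed by Dunnett's t-test.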
# HaCaT [8] = assay: Antiproliferative activity against human HaCaT cells assessed as [3H]thymidine incorporation after 24 hrs; format: cell-based
# Procedure, shortened: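 HaCaT keratinocytes were grown in DMEM with 10% FCS, penicillin and streptomycin at 37 °C and 5% CO₂. Cells were seeded at 4 × 10⁴/well for 24 h, then the medium was replaced and compounds or vehicle (1% EtOH) added for 24 h. Cells were pulsed 6 h with methyl-³H-thymidine (1 µCi/mL), and incorporation was counted by scintillation. %I at 5 µM; IC₅₀ from ≥4 concentrations (n = 6); mean ± SEM.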
IC50 (Neutrophil [1]) [nM],IC50 [5] [nM],Structure (SMILES),inhibition at 5 µM (Neutrophil [2]) [%],inhibition at 5 µM (HaCaT [3]) [%],"inhibition at 24 h, 5 µM [4] [%]",IC50 (HaCaT [6]) [nM],Activity (HaCaT [7]) [%],IC50 (HaCaT [8]) [nM]
1000,–,COc1cc2ccc(=O)oc2c(O)c1O [FRAXETIN],76.4,–,–,–,–,–
–,–,CC1=CCC[C@H]2[C@](C)(CC3=CC(=O)C(NCCc4c[nH]c5ccccc45)=CC3=O)[C@@H](C)CC[C@]12C,26.7,50.4,36.7,–,–,–
–,–,CC1=CCC[C@H]2[C@](C)(CC3=CC(=O)C=C(NCCc4c[nH]c5ccccc45)C3=O)[C@@H](C)CC[C@]12C,25.2,47.1,33.3,–,–,–
3600,18000,CC1=CCC[C@H]2[C@](C)(Cc3cc(O)ccc3O)[C@@H](C)CC[C@]12C [AVAROL],71.7,4.9,18.9,–,–,–
–,–,CNC1=CC(=O)C(C[C@]2(C)[C@@H](C)CC[C@]3(C)C(C)=CCC[C@@H]23)=CC1=O,37.8,54.8,33.5,–,–,–
–,–,CS(=O)(=O)Nc1ccc([N+](=O)[O-])cc1OC1CCCCC1 [NS-398],–,93.8,–,10,–,–
–,–,O=C1c2c(O)cccc2Cc2cccc(O)c21 [ANTHRALIN],31.2,–,73.8,–,59,2900
